From ChEMBL document CHEMBL4184148 (Bioorg Med Chem Lett, 2017)

What was measured:
[1] = molecular target: Serine/threonine-protein kinase OSR1 (Homo sapiens) (UniProt O95747); experiment: Binding affinity to wild-type human full length OSR1 (M1 to S527 residues) expressed in HEK293 cells at 1 uM by Kinomescan method relative to control; format: cell-based
Outline: (§1)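 Kinome-wide competition binding panel run by an outside provider, with each compound tested at a single concentration. Activity is read against the kinase panel.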

[2] = molecular target: Serine/threonine-protein kinase WNK4 (Homo sapiens) (UniProt Q96J92); experiment: Binding affinity to wild-type human partial length WNK4 (A31 to D461 residues) expressed in HEK293 cells at 1 uM by Kinomescan method relative to control; format: cell-based
[3] = molecular target: Tyrosine-protein kinase SYK (Homo sapiens) (UniProt P43405); experiment: Binding affinity to wild-type human partial length SYK (D354 to N635 residues) expressed in Escherichia coli BL21 at 1 uM by Kinomescan method relative to control
[4] = molecular target: Calcium/calmodulin-dependent protein kinase kinase 1 (Homo sapiens) (UniProt Q8N5S9); experiment: Binding affinity to wild-type human partial length CAMKK1 (R65 to E414 residues) expressed in Escherichia coli BL21 at 1 uM by Kinomescan method relative to control
[5] = molecular target: Cyclin-dependent kinase 2 (Homo sapiens) (UniProt P24941); experiment: Binding affinity to wild-type human full length CDK2 (M1 to L298 residues) expressed in Escherichia coli BL21 at 1 uM by Kinomescan method relative to control
[6] = molecular target: Mitogen-activated protein kinase kinase kinase 15 (Homo sapiens) (UniProt Q6ZN16); experiment: Binding affinity to wild-type human partial length MAP3K15 (T625 to L932 residues) expressed in HEK293 cells at 1 uM by Kinomescan method relative to control; format: cell-based
[7] = molecular target: Dual specificity protein kinase CLK3 (Homo sapiens) (UniProt P49761); experiment: Binding affinity to wild-type human full length CLK3 (M1 to R490 residues) expressed in Escherichia coli BL21 at 1 uM by Kinomescan method relative to control
Outline: (§2)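 Run as one kinome-wide competition binding panel with each compound at a single fixed concentration. Results were plotted as a kinome-wide selectivity map.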

[8] = molecular target: Calcium/calmodulin-dependent protein kinase type 1D (Homo sapiens) (UniProt Q8IU85); experiment: Binding affinity to wild-type human partial length CAMK1D (M1 to K299 residues) expressed in Escherichia coli BL21 at 1 uM by Kinomescan method relative to control
[9] = test system: Tyrosine-protein kinase ABL1 (Homo sapiens), P00519 [H396P]; experiment: Binding affinity to human phosphorylated ABL1 H396P mutant (S229 to K512 residues) expressed in HEK293 cells at 1 uM by Kinomescan method relative to control; format: cell-based
[10] = molecular target: Testis-specific serine/threonine-protein kinase 1 (Homo sapiens) (UniProt Q9BXA7); experiment: Binding affinity to wild-type human full length TSSK1B (M1 to Q367 residues) expressed in Escherichia coli BL21 at 1 uM by Kinomescan method relative to control; outline: as §1
[11] = molecular target: Beta-adrenergic receptor kinase 1 (Homo sapiens) (UniProt P25098); experiment: Binding affinity to wild-type human full length GRK2 (M1 to L689 residues) expressed in HEK293 cells at 1 uM by Kinomescan method relative to control; format: cell-based; outline: as §2
[12] = molecular target: G protein-coupled receptor kinase 3 (Homo sapiens) (UniProt P35626); experiment: Binding affinity to wild-type human full length GRK3 (M1 to L688 residues) expressed in HEK293 cells at 1 uM by Kinomescan method relative to control; format: cell-based; outline: as §2
[13] = molecular target: Tyrosine-protein kinase receptor TYRO3 (Homo sapiens) (UniProt Q06418); experiment: Binding affinity to wild-type human partial length TYRO3 (S497 to T814 residues) expressed in Escherichia coli BL21 at 1 uM by Kinomescan method relative to control
[14] = molecular target: Phosphatidylinositol 4,5-bisphosphate 3-kinase catalytic subunit beta isoform (Homo sapiens) (UniProt P42338); experiment: Binding affinity to wild-type human partial length PIK3CB (P118 to S1070 residues) expressed in HEK293 cells at 1 uM by Kinomescan method relative to control; format: cell-based
[15] = Half life in mouse hepatic microsomes at 1 mg/ml; format: ADME, Liver, microsome
[16] = molecular target: Fibroblast growth factor receptor 3 (Homo sapiens) (UniProt P22607); experiment: Binding affinity to wild-type human partial length FGFR3 (R442 to S771 residues) expressed in Escherichia coli BL21 at 1 uM by Kinomescan method relative to control
[17] = test system: Receptor-type tyrosine-protein kinase FLT3 (Homo sapiens), P36888 [D835H]; experiment: Binding affinity to human partial length FLT3 D835H mutant (V592 to Y969 residues) expressed in Escherichia coli BL21 at 1 uM by Kinomescan method relative to control
[18] = molecular target: Serine/threonine-protein kinase LATS1 (Homo sapiens) (UniProt O95835); experiment: Binding affinity to wild-type human partial length LATS1 (Q678 to V1130 residues) expressed in Escherichia coli BL21 at 1 uM by Kinomescan method relative to control
[19] = molecular target: Dual specificity protein kinase CLK2 (Homo sapiens) (UniProt P49760); experiment: Binding affinity to wild-type human partial length CLK2 (D144 to R498 residues) expressed in Escherichia coli BL21 at 1 uM by Kinomescan method relative to control
[20] = molecular target: Interferon-induced, double-stranded RNA-activated protein kinase (Homo sapiens) (UniProt P19525); experiment: Binding affinity to wild-type human partial length PRKR (F247 to C551 residues) expressed in Escherichia coli BL21 at 1 uM by Kinomescan method relative to control
[21] = molecular target: TGF-beta receptor type-1 (Homo sapiens) (UniProt P36897); experiment: Binding affinity to wild-type human partial length TGFBR1 (D179 to M503 residues) expressed in Escherichia coli BL21 at 1 uM by Kinomescan method relative to control
[22] = test system: Epidermal growth factor receptor (Homo sapiens), P00533 [G719S]; experiment: Binding affinity to human partial length EGFR G719S mutant (R669 to V1011 residues) expressed in Escherichia coli BL21 at 1 uM by Kinomescan method relative to control
[23] = molecular target: Proto-oncogene tyrosine-protein kinase Src (Homo sapiens) (UniProt P12931); experiment: Binding affinity to wild-type human partial length SRC (L240 to L536 residues) expressed in Escherichia coli BL21 at 1 uM by Kinomescan method relative to control
[24] = molecular target: Hormonally up-regulated neu tumor-associated kinase (Homo sapiens) (UniProt P57058); experiment: Binding affinity to wild-type human partial length HUNK (A31 to K354 residues) expressed in Escherichia coli BL21 at 1 uM by Kinomescan method relative to control
[25] = molecular target: Cyclin-dependent kinase 11B (Homo sapiens) (UniProt P21127); experiment: Binding affinity to wild-type human partial length CDK11 (M1 to N360 residues) expressed in Escherichia coli BL21 assessed as residual activity at 1000 nM after 1 hr by Kinomescan method relative to control
[26] = molecular target: Cyclin-dependent kinase 9 (Homo sapiens) (UniProt P50750); experiment: Binding affinity to wild-type human full length CDK9 (M1 to F372 residues) expressed in Escherichia coli BL21 at 1 uM by Kinomescan method relative to control; outline: as §2

Calcium/calmodulin-dependent protein kinase type 1D (Homo sapiens), sequence (Q8IU85 whole entry, looked up, the tested form may be a part): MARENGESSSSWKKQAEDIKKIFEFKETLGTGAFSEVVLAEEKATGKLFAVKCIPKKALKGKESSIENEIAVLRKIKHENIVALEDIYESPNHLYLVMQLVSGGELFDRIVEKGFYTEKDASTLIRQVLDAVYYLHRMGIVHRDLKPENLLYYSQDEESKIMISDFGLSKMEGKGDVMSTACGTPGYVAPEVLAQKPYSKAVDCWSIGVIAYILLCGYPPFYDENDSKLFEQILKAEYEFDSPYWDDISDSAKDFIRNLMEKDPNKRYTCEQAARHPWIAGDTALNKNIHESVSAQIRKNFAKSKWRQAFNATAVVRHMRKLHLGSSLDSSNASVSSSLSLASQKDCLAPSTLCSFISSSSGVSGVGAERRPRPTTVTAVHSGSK
TGF-beta receptor type-1 (Homo sapiens), sequence (P36897 whole entry, the tested form may be a part): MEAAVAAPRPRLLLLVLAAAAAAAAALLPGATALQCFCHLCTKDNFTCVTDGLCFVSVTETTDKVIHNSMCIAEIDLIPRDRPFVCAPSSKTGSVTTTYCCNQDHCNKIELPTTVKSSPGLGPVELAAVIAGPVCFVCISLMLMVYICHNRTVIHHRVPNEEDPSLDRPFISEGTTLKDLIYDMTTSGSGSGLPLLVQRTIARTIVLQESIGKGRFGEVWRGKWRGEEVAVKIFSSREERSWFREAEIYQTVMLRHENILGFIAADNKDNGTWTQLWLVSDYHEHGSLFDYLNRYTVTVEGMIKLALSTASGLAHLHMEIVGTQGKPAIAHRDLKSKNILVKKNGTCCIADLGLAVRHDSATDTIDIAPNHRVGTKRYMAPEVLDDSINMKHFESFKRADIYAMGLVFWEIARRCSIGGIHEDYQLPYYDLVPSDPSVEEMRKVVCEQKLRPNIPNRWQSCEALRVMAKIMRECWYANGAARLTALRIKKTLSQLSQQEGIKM
Dual specificity protein kinase CLK2 (Homo sapiens), sequence (P49760 whole entry, looked up, the tested form may be a part): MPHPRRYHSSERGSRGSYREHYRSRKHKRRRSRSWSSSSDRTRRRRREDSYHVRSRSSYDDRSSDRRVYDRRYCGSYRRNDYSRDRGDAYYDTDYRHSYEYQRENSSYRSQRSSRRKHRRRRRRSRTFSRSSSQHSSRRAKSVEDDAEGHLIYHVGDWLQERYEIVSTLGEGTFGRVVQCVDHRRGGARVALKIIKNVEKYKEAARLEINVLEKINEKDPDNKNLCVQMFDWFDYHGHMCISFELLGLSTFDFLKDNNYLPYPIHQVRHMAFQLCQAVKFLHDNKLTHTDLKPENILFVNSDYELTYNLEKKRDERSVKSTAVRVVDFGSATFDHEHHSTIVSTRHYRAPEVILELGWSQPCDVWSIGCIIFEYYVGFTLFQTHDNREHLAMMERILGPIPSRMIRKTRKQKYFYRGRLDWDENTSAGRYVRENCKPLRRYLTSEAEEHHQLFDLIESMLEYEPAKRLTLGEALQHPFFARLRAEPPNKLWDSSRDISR
Serine/threonine-protein kinase LATS1 (Homo sapiens), sequence (O95835 whole entry, the tested form may be a part): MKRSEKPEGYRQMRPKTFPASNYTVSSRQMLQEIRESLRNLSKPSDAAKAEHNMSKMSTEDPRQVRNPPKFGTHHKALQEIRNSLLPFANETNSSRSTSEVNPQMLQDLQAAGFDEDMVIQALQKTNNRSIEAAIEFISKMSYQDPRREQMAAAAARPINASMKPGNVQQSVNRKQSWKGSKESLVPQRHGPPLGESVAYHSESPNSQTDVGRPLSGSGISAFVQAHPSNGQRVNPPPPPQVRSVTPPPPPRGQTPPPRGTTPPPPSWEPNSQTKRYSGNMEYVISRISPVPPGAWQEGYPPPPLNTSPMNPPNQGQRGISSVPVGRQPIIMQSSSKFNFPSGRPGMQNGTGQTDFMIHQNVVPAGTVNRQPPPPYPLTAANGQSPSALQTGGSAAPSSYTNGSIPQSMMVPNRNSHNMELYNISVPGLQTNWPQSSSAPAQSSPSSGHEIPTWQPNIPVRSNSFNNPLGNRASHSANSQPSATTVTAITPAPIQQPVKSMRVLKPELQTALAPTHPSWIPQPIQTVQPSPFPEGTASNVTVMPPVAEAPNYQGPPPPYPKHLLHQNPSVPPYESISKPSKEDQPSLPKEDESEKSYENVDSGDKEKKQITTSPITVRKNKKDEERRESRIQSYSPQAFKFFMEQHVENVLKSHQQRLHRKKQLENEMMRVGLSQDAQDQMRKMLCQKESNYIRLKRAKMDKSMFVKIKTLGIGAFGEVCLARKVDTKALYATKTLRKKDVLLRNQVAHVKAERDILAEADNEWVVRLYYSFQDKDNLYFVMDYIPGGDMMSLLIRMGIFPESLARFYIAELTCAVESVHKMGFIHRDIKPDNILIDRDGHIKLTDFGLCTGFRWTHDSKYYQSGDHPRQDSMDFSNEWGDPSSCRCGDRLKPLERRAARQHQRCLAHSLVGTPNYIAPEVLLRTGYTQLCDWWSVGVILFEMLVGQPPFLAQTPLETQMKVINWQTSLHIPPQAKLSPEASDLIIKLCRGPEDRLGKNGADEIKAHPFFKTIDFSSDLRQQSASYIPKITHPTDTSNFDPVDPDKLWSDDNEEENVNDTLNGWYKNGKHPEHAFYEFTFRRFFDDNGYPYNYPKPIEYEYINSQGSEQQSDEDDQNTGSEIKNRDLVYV
Phosphatidylinositol 4,5-bisphosphate 3-kinase catalytic subunit beta isoform (Homo sapiens), sequence (P42338 whole entry, looked up, the tested form may be a part, canonical isoform): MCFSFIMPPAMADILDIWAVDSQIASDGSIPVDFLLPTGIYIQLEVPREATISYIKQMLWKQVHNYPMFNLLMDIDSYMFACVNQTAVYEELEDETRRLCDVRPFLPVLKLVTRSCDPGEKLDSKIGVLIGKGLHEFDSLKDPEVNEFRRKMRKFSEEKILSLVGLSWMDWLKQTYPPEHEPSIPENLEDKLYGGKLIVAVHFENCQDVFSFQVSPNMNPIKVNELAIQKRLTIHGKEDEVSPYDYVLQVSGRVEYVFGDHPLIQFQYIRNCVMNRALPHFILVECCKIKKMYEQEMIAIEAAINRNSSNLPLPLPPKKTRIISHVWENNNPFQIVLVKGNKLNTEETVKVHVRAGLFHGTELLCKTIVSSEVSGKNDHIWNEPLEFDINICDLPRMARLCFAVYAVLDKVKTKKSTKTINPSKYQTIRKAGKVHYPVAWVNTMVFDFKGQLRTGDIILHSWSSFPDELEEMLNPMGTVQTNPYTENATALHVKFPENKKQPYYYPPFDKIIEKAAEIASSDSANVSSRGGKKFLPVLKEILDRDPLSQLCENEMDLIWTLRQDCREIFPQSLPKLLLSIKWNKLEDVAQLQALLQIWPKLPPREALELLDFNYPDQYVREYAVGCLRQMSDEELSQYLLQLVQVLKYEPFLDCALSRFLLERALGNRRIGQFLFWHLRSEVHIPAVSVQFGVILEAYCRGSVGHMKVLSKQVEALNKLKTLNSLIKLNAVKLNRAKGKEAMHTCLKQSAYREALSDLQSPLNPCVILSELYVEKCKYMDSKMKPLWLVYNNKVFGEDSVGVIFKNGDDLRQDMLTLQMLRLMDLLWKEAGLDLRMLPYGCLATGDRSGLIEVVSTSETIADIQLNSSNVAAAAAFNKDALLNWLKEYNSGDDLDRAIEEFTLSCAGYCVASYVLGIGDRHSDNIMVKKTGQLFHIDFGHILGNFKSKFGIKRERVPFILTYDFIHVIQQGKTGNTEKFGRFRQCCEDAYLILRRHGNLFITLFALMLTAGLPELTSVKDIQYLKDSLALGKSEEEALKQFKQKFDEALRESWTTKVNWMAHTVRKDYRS
Tyrosine-protein kinase receptor TYRO3 (Homo sapiens), sequence (Q06418 whole entry, the tested form may be a part, canonical isoform): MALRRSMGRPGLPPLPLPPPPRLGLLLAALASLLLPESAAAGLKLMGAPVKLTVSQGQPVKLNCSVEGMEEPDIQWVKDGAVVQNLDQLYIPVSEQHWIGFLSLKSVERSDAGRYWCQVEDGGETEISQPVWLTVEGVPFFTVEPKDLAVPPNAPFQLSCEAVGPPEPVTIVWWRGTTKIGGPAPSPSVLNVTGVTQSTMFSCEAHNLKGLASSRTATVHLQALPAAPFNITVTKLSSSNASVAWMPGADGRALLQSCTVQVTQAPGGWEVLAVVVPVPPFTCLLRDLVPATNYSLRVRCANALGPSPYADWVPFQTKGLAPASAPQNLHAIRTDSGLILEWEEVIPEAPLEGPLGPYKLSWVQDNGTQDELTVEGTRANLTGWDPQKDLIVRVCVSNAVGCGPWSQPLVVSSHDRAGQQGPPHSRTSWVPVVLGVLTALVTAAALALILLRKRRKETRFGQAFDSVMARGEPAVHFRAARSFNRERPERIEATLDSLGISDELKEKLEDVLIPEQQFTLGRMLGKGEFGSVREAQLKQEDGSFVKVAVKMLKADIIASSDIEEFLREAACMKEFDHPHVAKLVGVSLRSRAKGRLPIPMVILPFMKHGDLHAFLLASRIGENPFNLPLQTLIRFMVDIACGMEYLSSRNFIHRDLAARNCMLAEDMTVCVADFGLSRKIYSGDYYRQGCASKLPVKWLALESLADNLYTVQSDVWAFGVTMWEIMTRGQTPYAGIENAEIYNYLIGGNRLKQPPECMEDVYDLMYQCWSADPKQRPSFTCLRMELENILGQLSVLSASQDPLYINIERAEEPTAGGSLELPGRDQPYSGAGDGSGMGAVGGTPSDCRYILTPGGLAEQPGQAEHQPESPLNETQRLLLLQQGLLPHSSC
Interferon-induced, double-stranded RNA-activated protein kinase (Homo sapiens), sequence (P19525 whole entry, the tested form may be a part): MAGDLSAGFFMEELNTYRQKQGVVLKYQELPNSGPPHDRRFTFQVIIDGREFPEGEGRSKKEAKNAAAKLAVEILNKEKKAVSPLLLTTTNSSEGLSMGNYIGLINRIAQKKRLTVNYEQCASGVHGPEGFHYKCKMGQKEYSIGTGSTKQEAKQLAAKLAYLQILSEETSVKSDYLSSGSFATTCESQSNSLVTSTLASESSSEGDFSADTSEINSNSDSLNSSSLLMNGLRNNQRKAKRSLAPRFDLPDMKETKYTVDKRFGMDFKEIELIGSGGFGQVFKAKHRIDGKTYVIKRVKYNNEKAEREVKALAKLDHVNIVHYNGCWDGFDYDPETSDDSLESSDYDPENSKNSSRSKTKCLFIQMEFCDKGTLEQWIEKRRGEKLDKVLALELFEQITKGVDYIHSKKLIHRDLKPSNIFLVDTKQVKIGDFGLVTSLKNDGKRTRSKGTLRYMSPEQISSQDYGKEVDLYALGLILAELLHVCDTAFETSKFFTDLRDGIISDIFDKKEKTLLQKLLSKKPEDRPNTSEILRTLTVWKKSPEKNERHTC

| SMILES | Activity [1] [%] | Activity [2] [%] | Activity [3] [%] | Activity [4] [%] | Activity [5] [%] | Activity [6] [%] | Activity [7] [%] | Activity [8] [%] | Activity [9] [%] | Activity [10] [%] | Activity [11] [%] | Activity [12] [%] | Activity [13] [%] | Activity [14] [%] | t1/2 [15] [min] | Activity [16] [%] | Activity [17] [%] | Activity [18] [%] | Activity [19] [%] | Activity [20] [%] | also measured |
| --- | --- | --- | --- | --- | --- | --- | --- | --- | --- | --- | --- | --- | --- | --- | --- | --- | --- | --- | --- | --- | --- |
| C=CC(=O)Nc1ccc(C(=O)Nc2ccc(Nc3ncc4c(n3)N(C)c3ccc(C)cc3C(=O)N4C)cc2)cc1 | 99 | 99 | 74 | 100 | 100 | 100 | 89 | 100 | 91 | 100 | 100 | 100 | 92 | 100 | 7.5 | 73 | 92 | 99 | 99 | 90 | Activity [21]: 89%; Activity [22]: 100%; Activity [23]: 96%; Activity [24]: 100%; Activity [25]: 100%; Activity [26]: 97% |
| CCC(=O)Nc1ccc(C(=O)Nc2ccc(Nc3ncc4c(n3)N(C)c3ccc(C)cc3C(=O)N4C)cc2)cc1 | 90 | 85 | 87 | 100 | 97 | 62 | 91 | 88 | 64 | 89 | 90 | 70 | 91 | 50 | 2.9 | 89 | 87 | 100 | 88 | 100 | Activity [21]: 97%; Activity [22]: 93%; Activity [23]: 87%; Activity [24]: 91%; Activity [25]: 100%; Activity [26]: 97% |
